bIAP inhibitor: blocks bovine intestinal alkaline phosphatase activity | purified bovine IAP, CDP-star luminescence, 30 min | inhibition, % at 20 µM | 190,000 tested, under 10 active;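 active means over 50% inhibition of intestinal alkaline phosphatase at 20 µM in the single-dose screen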
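test system = bovine IAP enzyme | medium = DEA buffer 100 mM, pH 9.8, with MgCl2 1.0 mM, ZnCl2 0.02 mM | detection = luminescence | dosing = single compound dose of 20 µM, 2% DMSO final | incubation = 30 min reaction at room temperature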
mIAP inh: blocks mouse intestinal alkaline phosphatase. purified mouse IAP, CDP-Star luminescence, 30 min. 330,000 tested, 0.2% active. inhibition, % at 10 µM;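 active means inhibition of at least 40% at 10 µM in the primary screen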;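 further: plate controls were DMSO with enzyme for no effect and no enzyme wells for full effect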
bIAP activator: increases bovine intestinal alkaline phosphatase activity; purified bovine IAP, CDP-star luminescence, 30 min; hits give high values; fold of DMSO-control signal, blank-subtracted; activation factor at 20 µM; 200,000 tested, 0.17% active;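 active means activation factor of 2 or more at 20 µM, a signal rise over negative controls twice the positive control's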
hIAP activ: increases human intestinal alkaline phosphatase activity; P09923; purified human IAP, CDP-Star luminescence, 30 min; hits give high values; 1 = vehicle-only enzyme, 0 = enzyme-free background; activation factor at 10 µM; 330,000 tested, 0.16% active; AID 2524;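 active means activation factor of the enzyme at least 2-fold when tested at 20 µM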
Target sequence (P09923 whole entry, looked up): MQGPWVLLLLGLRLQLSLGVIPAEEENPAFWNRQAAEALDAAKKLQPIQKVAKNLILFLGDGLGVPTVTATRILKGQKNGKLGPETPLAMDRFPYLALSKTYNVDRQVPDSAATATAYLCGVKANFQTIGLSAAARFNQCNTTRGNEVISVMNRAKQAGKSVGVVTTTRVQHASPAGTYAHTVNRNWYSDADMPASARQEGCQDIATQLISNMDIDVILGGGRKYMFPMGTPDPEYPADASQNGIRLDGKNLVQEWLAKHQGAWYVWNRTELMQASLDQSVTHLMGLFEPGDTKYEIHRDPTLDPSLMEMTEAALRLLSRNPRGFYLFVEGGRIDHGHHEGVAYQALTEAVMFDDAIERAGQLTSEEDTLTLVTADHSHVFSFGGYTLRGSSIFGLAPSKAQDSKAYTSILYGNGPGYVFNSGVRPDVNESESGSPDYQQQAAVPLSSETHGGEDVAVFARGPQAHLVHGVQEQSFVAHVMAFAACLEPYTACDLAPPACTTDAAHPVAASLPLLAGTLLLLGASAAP
hIAP block: human IAP inhibition; P09923; purified IAP, CDP-Star luminescence, 30 min; inhibition, % at 10 µM; 330,000 tested, 0.12% active; AID 2544;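 active means inhibition reaching a set limit with compound at 10 µM in the primary screen, cut at about 35% in these data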;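 further: plate controls were DMSO wells with enzyme for no effect and no-enzyme buffer wells for full effect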
mIAP act: mouse IAP activation; AID 2805; muIAP, CDP-Star luminescence, 30 min; hits give high values; 1 = vehicle-only enzyme signal, 0 = enzyme-free wells; activation factor at 10 µM; 330,000 tested, 0.24% active;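 active means activation factor of at least 2 at 20 µM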
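also added = chemiluminescent substrate CDP-Star | test system = mouse IAP enzyme | signal = chemiluminescence readout | compound = DMSO-dissolved test compounds | incubation = 30 min at room temperature | benchmarks = DMSO wells, no-enzyme wells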
hIAP act confirm: human IAP activation confirmation | shares compounds with hIAP activ | purified IAP, CDP-Star luminescence, 30 min; hits give low values | activation (%Activity, negative = activation), % at 8.3 µM | 880 tested, 10% active | AID 434926;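 active means at least twofold enzyme activation in any of six single-dose repeats, which the averaged readout prints as negative percent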
Active calls of the source: *; . = not tested or not shown; + = active, no number. Most compounds without a hit are left out; they make up all but 0.79% or so of the library.

SMILES	bIAP inhibitor	mIAP inh	bIAP activator	hIAP activ	hIAP block	mIAP act	hIAP act confirm
CC(C)(C)NC(=O)NC(=O)COC(=O)C1CCN(S(=O)(=O)c2cccs2)CC1	.	4	.	1	-3	0.96	.
CCOC(=O)c1c(NC(=O)Cn2cc([N+](=O)[O-])cn2)sc2c1CCC2	-4	7	1	0.65	36*	0.93	-91*
Cc1ccc(C(=O)Nc2ccncc2)cc1[N+](=O)[O-]	.	3	.	1.2	-21	0.97	.
CCC(Oc1ccccc1)C(=O)O/N=C(\N)c1ccc(OC)c(OC)c1 (stereo unspecified)	-12	14	1.1	0.92	8	0.86	.
COc1ccc(NC(=S)NNC(=O)Cn2nc(C(F)F)cc2C(F)F)cc1	25	4	0.7	1	-4	0.96	.
O=C(Nc1ccc(OC(F)(F)F)cc1)NC1CCC(Oc2ccc(C(=O)O)cc2)CC1 (stereo unspecified)	.	-33	.	3.8*	-280	1.3	-35
COc1ccc(N(C)C(=O)c2cc3c(s2)-c2c(C)cccc2OC3)c(OC)c1	.	7	.	0.94	6	0.93	.
Cc1cc(-c2ccco2)n(-c2ccccc2)n1	-9	3	1.1	0.93	7	0.97	.
O=Nc1[nH]c(=O)c(/C=C(\O)c2ccccc2)nc1NO	.	15	.	2.1*	-113	0.85	-85*
C1CCN(C2CCN(c3nc4nonc4nc3N3CCSCC3)CC2)C1	-12	7	1.1	0.87	13	0.93	.
CCCCN1C(=O)/C(=C/C=C2\Oc3ccccc3N2CC)SC1=S	31	.	0.7	.	.	.	.
COCC(=O)NC1CC2CCCC(C1)N2Cc1ccccc1 (stereo unspecified)	-1	6	1	1.1	-8	0.94	.
O=C(CN1C(=O)CCSc2ccc(S(=O)(=O)N3CCCC3)cc21)Nc1ccccc1	.	-1	.	1	-2	1	.
Cc1ccc(NC(=O)CCC(=O)NNC(=S)Nc2ccccc2)c(C)c1	-54	-8	1.5	2.1*	-106	1.1	-25
Cc1cc(C)c(C(=O)N2CCC(N3CCC(C(=O)NC(C)C)CC3)CC2)o1	.	-2	.	1	-2	1	.
CCN(CC)C(=O)COc1ccc(S(=O)(=O)N2CCOCC2)cc1	8	-7	0.9	2.4*	-145	1.1	-26
CCCCN(C(=O)COC(=O)COc1c(C)cc(C)cc1C)c1c(N)n(CCC)c(=O)[nH]c1=O	.	11	.	1.1	-6	0.89	.
COc1cccc(/C=C2/SC(=S)N(CC(=O)NNC(=O)c3ccccc3O)C2=O)c1	.	25	.	2	-97	0.75	.
Cc1ccc(S(=O)(=O)NCC(=O)OCCOc2cccc(Cl)c2)cc1	.	3	.	0.88	12	0.97	.
O=C(N/N=C/c1ccccn1)c1cc(-c2ccc3ccccc3c2)n[nH]1	18	7	0.8	2.2*	-125	0.93	-30
CCCCc1ccc(NC(=O)CSc2nc3ncccc3[nH]2)cc1	.	18	.	2.1*	-115	0.82	25
CN(Cc1ccccc1)C(=O)Nc1ccc(Cl)cc1	.	-4	.	2*	-102	1	-59*
O=C(CCCCC(=O)NNC(=O)COc1ccccc1)NNC(=O)COc1ccccc1	.	16	.	2.5*	-151	0.84	-88*
Cc1ccc(-n2ncc3c(NNC(=O)c4ccco4)ncnc32)cc1Cl	.	4	.	2.9*	-193	0.96	-57
COc1ccc(C(CNC(=O)c2cc(S(=O)(=O)N3CCCC3)ccc2Cl)N2CCCC2)cc1 (stereo unspecified)	.	-11	.	1	-1	1.1	.
SMILES	bIAP inhibitor	mIAP inh	bIAP activator	hIAP activ	hIAP block	mIAP act	hIAP act confirm
COC(=O)c1ccccc1-c1c2ccc(=N)cc-2oc2cc(N)ccc12	.	-30	.	0.62	38*	1.3	35
CNc1ccc(S(=O)(=O)NCC(=O)NCCCc2ccccc2)cc1[N+](=O)[O-]	.	-9	.	0.65	35*	1.1	5
Cc1noc(C)c1COc1ccccc1C(=O)NC1CCC(C)CC1 (stereo unspecified)	.	-8	.	0.91	9	1.1	.
Nc1ccc(S(=O)(=O)N2CCc3ccccc32)cc1	.	-3	.	0.62	38*	1	-26
N#C/C(=C(\O)c1ccco1)c1ccccn1	11	-4	0.9	2.1*	-105	1	55
COc1ccccc1NC(=O)Nc1ccc(-n2ccc(C(F)(F)F)n2)cc1	.	-46	.	1	-4	1.5	.
Cc1cnc(C(=O)NNC(=O)c2ccc(Br)cc2)cn1	.	14	.	2.2*	-122	0.86	-38
COc1ccc(CC2CC(=O)N(c3ccc(C)cc3)C2=O)cc1 (stereo unspecified)	.	-2	.	2.1*	-106	1	23
Cc1cc([N+](=O)[O-])nn1CC(=O)Nc1ccc(F)cc1	0	-1	1	0.99	1	1	.
O=C(COC(=O)CCc1ccc(S(=O)(=O)N2CCOCC2)cc1)NCc1ccccc1	-2	-3	1	0.84	16	1	.
COc1ccc(NC(=S)NNC(=O)c2nnn(-c3ccccc3)c2C)cc1	1	9	1	2.1*	-114	0.91	24
Cc1cc(NC(=O)CSc2nnc(-c3ccc([N+](=O)[O-])cc3)o2)no1	.	-3	.	0.65	35*	1	-61
Cc1ccc(CNn2cn[nH]c2=S)cc1	.	13	.	0.71	28	0.87	.
O=C(NCCc1ccc(Cl)cc1)c1ccc2[nH]c(=O)c(=O)[nH]c2c1	.	-6	.	2*	-100	1.1	-38
CCCNC(=S)NNC(=O)c1cc(C2CC2)nc2ccccc12	.	5	.	2.2*	-117	0.95	0
Cc1noc(C)c1NC(=O)N(C)C[C@H]1Oc2ccc(NC(=O)NC(C)C)cc2C(=O)N([C@H](C)CO)C[C@H]1C	.	-22	.	0.98	2	1.2	.
Cc1ccc(NC(=O)CCS(=O)(=O)c2cc3c(cc2Cl)NC(=O)CO3)cc1	.	3	.	0.63	37*	0.97	-42
Cc1ccc2oc(C(=O)Nc3nnc(C)s3)c(C)c2c1	5	-4	1	0.95	5	1	.
CSc1ccccc1NC(=S)NCc1ccc(Cl)cc1	.	-14	.	0.6	40*	1.1	-32
Cc1cc(SCC(=O)N/N=C/c2ccc(O)c(O)c2)c(C)cc1Br	14	16	0.9	1.1	-15	0.84	.
Cc1c(C(C)NC(=O)Nc2ccc(F)cc2F)cnn1C (stereo unspecified)	-13	-5	1.1	2.1*	-110	1.1	-47
O=C(O)c1cccc(CSc2n[nH]c(-c3ccc(Cl)cc3Cl)n2)c1	23	-2	0.8	0.6	40*	1	-18
Cc1nc(S/C(=C/c2ccc(-c3ccc(Cl)cc3)o2)C(=O)O)n[nH]1	13	8	0.9	2.2*	-120	0.92	-89*

Compound activity (PubChem)
